Experiments:
[1] = Antiinflammatory activity in fMLP/cytochalasin B stimulated rat neutrophils assessed as inhibition of beta-glucuronidase release at 10 uM preincubated for 10 mins measured 45 mins after fMLP/cytochalasin B challenge relative to control; type: functional, Neutrophil; parameters: Activity: scale not given: the % may be the effect or the level left
In short: (§1)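 Rat blood neutrophils were isolated in EDTA by dextran sedimentation, Ficoll-Hypaque and hypotonic lysis, then suspended in HBSS at 1 × 10⁷ cells/mL. Preincubated 10 min at 37 °C with drug or DMSO (final ≤0.5%), then challenged with fMLP (1 μM)/cytochalasin B (5 μg/mL). After 45 min, supernatant lysozyme and β-glucuronidase were expressed as percent of the Triton X-100 total content.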

[2] = Antiinflammatory activity in fMLP/cytochalasin B stimulated rat neutrophils assessed as inhibition of beta-glucuronidase release preincubated for 10 mins measured 45 mins after fMLP/cytochalasin B challenge; type: functional, cell-based; details: Neutrophil; in short: as §1
[3] = Antiinflammatory activity in fMLP/cytochalasin B stimulated rat neutrophils assessed as inhibition of beta-glucuronidase release at 1 ug/ml preincubated for 10 mins measured 45 mins after fMLP/cytochalasin B challenge relative to control; type: functional, Neutrophil; parameters: scale not given: the % may be the effect or the level left; details: in the assay text read “1 uM” for “1 ug/ml”; in short: as §1
[4] = Antiinflammatory activity in fMLP/cytochalasin B stimulated rat neutrophils assessed as beta-glucuronidase release at 10 uM preincubated for 10 mins measured 45 mins after fMLP/cytochalasin B challenge relative to control; type: functional, Neutrophil; in short: as §1
[5] = Antiinflammatory activity in fMLP/cytochalasin B stimulated rat neutrophils assessed as beta-glucuronidase release at 1 ug/ml preincubated for 10 mins measured 45 mins after fMLP/cytochalasin B challenge relative to control; type: functional, Neutrophil; details: in the assay text read “1 uM” for “1 ug/ml”; in short: as §1
[6] = Antiinflammatory activity in fMLP/cytochalasin B stimulated rat neutrophils assessed as beta-glucuronidase release at 3 ug/ml preincubated for 10 mins measured 45 mins after fMLP/cytochalasin B challenge relative to control; type: functional, Neutrophil; details: in the assay text read “3 uM” for “3 ug/ml”; in short: as §1
[7] = Antiinflammatory activity in fMLP/cytochalasin B stimulated rat neutrophils assessed as lysozyme release at 10 uM preincubated for 10 mins measured 45 mins after fMLP/cytochalasin B challenge relative to control; type: functional, Neutrophil; in short: as §1
[8] = Antiinflammatory activity in fMLP/cytochalasin B stimulated rat neutrophils assessed as lysozyme release at 1 ug/ml preincubated for 10 mins measured 45 mins after fMLP/cytochalasin B challenge relative to control; type: functional, Neutrophil; details: in the assay text read “1 uM” for “1 ug/ml”; in short: as §1
[9] = Antiinflammatory activity in fMLP/cytochalasin B stimulated rat neutrophils assessed as lysozyme release at 3 ug/ml preincubated for 10 mins measured 45 mins after fMLP/cytochalasin B challenge relative to control; type: functional, Neutrophil; details: in the assay text read “3 uM” for “3 ug/ml”; in short: as §1
[10] = Antiinflammatory activity in fMLP/cytochalasin B stimulated rat neutrophils assessed as inhibition of lysozyme release at 10 uM preincubated for 10 mins measured 45 mins after fMLP/cytochalasin B challenge relative to control; type: functional; details: Neutrophil; in short: as §1
[11] = Antiinflammatory activity in fMLP/cytochalasin B stimulated rat neutrophils assessed as inhibition of lysozyme release at 3 ug/ml preincubated for 10 mins measured 45 mins after fMLP/cytochalasin B challenge relative to control; type: functional; details: Neutrophil; in short: as §1
[12] = Antiinflammatory activity in fMLP/cytochalasin B stimulated rat neutrophils assessed as inhibition of lysozyme release preincubated for 10 mins measured 45 mins after fMLP/cytochalasin B challenge; type: functional, cell-based; details: Neutrophil; in short: as §1
RAW264.7 [13] = experiment: Antiinflammatory activity in LPS-stimulated mouse RAW264.7 cells assessed as inhibition of nitric oxide production at 3 uM pretreated 1 hr before LPS challenge relative to control; type: functional
In short: (§2)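 RAW 264.7 mouse macrophage-like cells in DMEM with 10% FCS, plated at 2 × 10⁵ cells/well and adhered overnight. Pretreated with test drug or DMSO (final ≤0.5%) for 1 h at 37 °C, then stimulated with LPS (E. coli 0111:B4, 1 μg/mL) for 24 h. Nitrite in the medium was measured by Griess reaction (A550) against a NaNO₂ standard curve. Mean ± SEM, n = 3.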

RAW264.7 [14] = experiment: Antiinflammatory activity in LPS-stimulated mouse RAW264.7 cells assessed as inhibition of nitric oxide production at 10 uM pretreated 1 hr before LPS challenge relative to control; type: functional; in short: as §2
RAW264.7 [15] = experiment: Antiinflammatory activity in LPS-stimulated mouse RAW264.7 cells assessed as inhibition of nitric oxide production at 30 uM pretreated 1 hr before LPS challenge relative to control; type: functional; in short: as §2
RAW264.7 [16] = experiment: Antiinflammatory activity in LPS-stimulated mouse RAW264.7 cells assessed as inhibition of nitric oxide production pretreated 1 hr before LPS challenge; type: functional, cell-based; in short: as §2
N9 [17] = experiment: Antiinflammatory activity in LPS/IFN-gamma-stimulated mouse N9 cells assessed as inhibition of nitric oxide production at 3 uM pretreated 1 hr before LPS/IFNgamma challenge relative to control; type: functional
In short: (§3)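 N9 murine microglial line in Iscove's modified DMEM with 5% heat-inactivated FCS, 8 × 10⁴ cells/well. Pretreated for 1 h at 37 °C with drug or DMSO (final ≤0.5%), then stimulated with LPS (10 ng/mL) plus IFN-γ (10 unit/mL) for 24 h. Medium nitrite was read by Griess reaction at 550 nm with a NaNO₂ standard. Mean ± SEM, n = 3.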

N9 [18] = experiment: Toxicity in LPS/IFN-gamma-stimulated mouse N9 cells assessed as LDH release at 30 uM; type: cell-based; details: n9, 30 µM
In short: (§4)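 Cytotoxicity in LPS-stimulated RAW 264.7 or LPS/IFN-γ-stimulated N9 cultures, assessed by LDH release assay and trypan blue exclusion.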

RAW264.7 [19] = experiment: Toxicity in LPS-stimulated mouse RAW264.7 cells assessed as LDH release at 30 uM; type: cell-based; details: raw264.7, 30 µM; in short: as §4
N9 [20] = experiment: Antiinflammatory activity in LPS/IFN-gamma-stimulated mouse N9 cells assessed as inhibition of nitric oxide production at 10 uM pretreated 1 hr before LPS/IFNgamma challenge relative to control
[21] = Antiinflammatory activity in fMLP/cytochalasin B stimulated rat neutrophils assessed as inhibition of beta-glucuronidase release at 3 uM preincubated for 10 mins measured 45 mins after fMLP/cytochalasin B challenge relative to control; parameters: scale not given: the % may be the effect or the level left
N9 [22] = experiment: Antiinflammatory activity in LPS/IFN-gamma-stimulated mouse N9 cells assessed as inhibition of nitric oxide production pretreated 1 hr before LPS/IFNgamma challenge
[23] = Antiinflammatory activity in fMLP/cytochalasin B stimulated rat neutrophils assessed as inhibition of beta-glucuronidase release at 30 uM preincubated for 10 mins measured 45 mins after fMLP/cytochalasin B challenge relative to control; type: functional; details: Neutrophil, read-out: INH; in short: as §1
[24] = Antiinflammatory activity in fMLP/cytochalasin B stimulated rat neutrophils assessed as beta-glucuronidase release at 30 uM preincubated for 10 mins measured 45 mins after fMLP/cytochalasin B challenge relative to control; type: functional, Neutrophil; in short: as §1
[25] = Antiinflammatory activity in fMLP/cytochalasin B stimulated rat neutrophils assessed as lysozyme release at 30 uM preincubated for 10 mins measured 45 mins after fMLP/cytochalasin B challenge relative to control; type: functional, Neutrophil; in short: as §1
[26] = Antiinflammatory activity in fMLP/cytochalasin B stimulated rat neutrophils assessed as inhibition of lysozyme release at 30 uM preincubated for 10 mins measured 45 mins after fMLP/cytochalasin B challenge relative to control; type: functional; details: Neutrophil; in short: as §1
N9 [27] = experiment: Antiinflammatory activity in LPS-stimulated mouse N9 cells assessed as inhibition of nitric oxide production at 1 uM pretreated 1 hr before LPS challenge relative to control; type: functional; in short: as §3

SMILES	IC50 [2] [µM]	Activity [4] [%]	Activity [7] [%]	inhibition at 10 µM [10] [%]	inhibition at 3 µM (RAW264.7 [13]) [%]	inhibition at 10 µM (RAW264.7 [14]) [%]	inhibition at 30 µM (RAW264.7 [15]) [%]	IC50 (RAW264.7 [16]) [µM]	inhibition at 3 µM (N9 [17]) [%]	Activity (N9 [18])	Activity (RAW264.7 [19])	inhibition at 10 µM (N9 [20]) [%]	IC50 (N9 [22]) [µM]	also measured
C=C(C)c1cc2c3c(ccc2o1)[C@@H]1COc2cc(O)ccc2[C@@H]1O3 [CROTAFURAN A]	7.8	16.5	23.6	56.2	-5.1	20.6	59.5	23	15.4	Toxic	Toxic	45.6	–	Activity [1]: 55.8%; Activity [3]: 6.9%; Activity [5]: 34.7%; Activity [6]: 24.8%; Activity [8]: 54.2%; Activity [9]: 46.9%; inhibition at 3 µg/mL [11]: 14%; IC50 [12]: 9.5 µM; Activity [21]: 33.4%
CC(=N)NCc1cccc(CN)c1 [1400W]	–	–	–	–	–	–	–	2.3	–	–	–	–	3.6	–
CN1CCN(CCCN2c3ccccc3Sc3ccc(C(F)(F)F)cc32)CC1 [TRIFLUOPERAZINE]	12.2	–	–	–	–	–	–	–	–	–	–	–	–	–
CC(=O)c1cc2c3c(ccc2o1)[C@@H]1COc2cc(O)ccc2[C@@H]1O3 [CROTAFURAN B]	–	37.7	58.9	-7.8	3.2	25.6	64.4	19	29	Toxic	Toxic	50.4	9.4	inhibition at 10 µM ([1]; Rattus norvegicus, Neutrophil): -0.9%; inhibition at 30 µM [23]: 5.1%; Activity [24]: 35.3%; Activity [25]: 55.1%; inhibition at 30 µM [26]: -0.4%; inhibition at 1 µM (N9 [27]): 4.2%

— ChEMBL document CHEMBL1150680, “Anti-inflammatory constituents and new pterocarpanoid of Crotalaria pallida” (J Nat Prod, 2003)
